Here are results for 27 compounds from ChEMBL document CHEMBL2380243, “Design and synthesis of 2-N-substituted indazolone derivatives as non-carboxylic acid glycogen synthase activators” (Bioorg Med Chem Lett, 2013).

Data set [1] concerns the target T1, Glycogen [starch] synthase, muscle (Homo sapiens, UniProt P13807).
T1 sequence (P13807 whole entry): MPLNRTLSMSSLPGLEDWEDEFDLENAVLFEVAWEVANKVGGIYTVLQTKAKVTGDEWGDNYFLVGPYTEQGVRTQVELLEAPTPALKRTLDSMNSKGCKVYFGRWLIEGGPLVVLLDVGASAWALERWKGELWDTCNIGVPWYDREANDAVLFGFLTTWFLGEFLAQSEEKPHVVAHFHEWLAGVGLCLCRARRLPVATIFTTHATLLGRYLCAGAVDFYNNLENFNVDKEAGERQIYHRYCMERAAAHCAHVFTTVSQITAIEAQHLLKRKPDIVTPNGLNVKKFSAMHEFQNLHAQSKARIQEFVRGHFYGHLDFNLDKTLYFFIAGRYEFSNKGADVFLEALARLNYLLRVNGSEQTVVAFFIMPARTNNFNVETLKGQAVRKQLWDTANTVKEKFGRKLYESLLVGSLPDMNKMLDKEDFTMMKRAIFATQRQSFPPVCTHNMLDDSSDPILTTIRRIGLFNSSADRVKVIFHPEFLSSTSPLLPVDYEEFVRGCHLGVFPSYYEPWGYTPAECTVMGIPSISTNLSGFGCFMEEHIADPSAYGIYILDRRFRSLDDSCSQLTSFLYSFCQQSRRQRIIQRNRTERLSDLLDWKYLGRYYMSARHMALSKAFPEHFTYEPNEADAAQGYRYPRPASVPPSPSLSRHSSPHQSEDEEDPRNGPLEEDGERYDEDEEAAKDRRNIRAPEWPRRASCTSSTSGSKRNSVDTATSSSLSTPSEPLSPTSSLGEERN
Put plainly: Activation of human recombinant muscle GYS1 expressed in insect sf9 cells using glycogen and UDP-glucose as substrates by spectrophotometry. In short, it runs like this: (§1)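 Recombinant human muscle GYS1 (partially purified from sf9 cells) is read in a pyruvate kinase/lactate dehydrogenase-coupled assay at room temperature. Compounds are diluted in 30 mM glycylglycine pH 7.3, 40 mM KCl, 20 mM MgCl2, 9.2% DMSO, ±20 mM glucose-6-phosphate. The substrate mix holds glycogen, UDP-glucose, PEP and NADH, all as solution concentrations. NADH loss is read at 340 nm every 3 min for 15 min. EC50 is half-maximal activation, SC200 is the concentration doubling activity, and dose-response runs are in triplicate.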

Data set [2] addresses T2, Glycogen [starch] synthase, muscle (Homo sapiens) (UniProt P13807).
T2 sequence (whole entry): T1 sequence (P13807 whole entry)
The experiment in a line: Activation of human recombinant muscle GYS1 expressed in insect sf9 cells using glycogen and UDP-glucose as substrates at 75 uM by spectrophotometry relative to control. The method, boiled down:
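Same coupled GYS1 assay (sf9-derived human muscle enzyme, PK/LDH coupling, NADH absorbance at 340 nm read every 3 min over 15 min, room temperature). Activation is expressed as fold increase over control at the highest concentration tested.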

Data set [3] can be described thus: Cmax in C57 mouse at 10 mg/kg, po. Type of data set: ADME, organism-based. Also on record: dose 10 mg/kg, route oral. The following applies: in vivo. The method, boiled down:
(§2)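 C57 mice get a single oral dose of 10 mg/kg as an aqueous suspension in 0.1 M phosphate buffer, pH 7.4, containing 10% PEG 400 by volume. Plasma exposure is measured and reported as Cmax and AUC.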

Data set [4] concerns the target T2, Glycogen [starch] synthase, muscle (Homo sapiens). The experiment in a line: Activation of human recombinant muscle GYS1 expressed in insect sf9 cells using glycogen and UDP-glucose as substrates assessed as concentration required to 200% activation by spectrophotometry. In short, it runs like this: as §1
The nature of data set [5]: AUC in C57 mouse at 10 mg/kg, po. Type of data set: ADME, organism-based. Also on record: dose 10 mg/kg, route oral. The following applies: plasma. In short, it runs like this:
as §2

The test system of the next data set is Mus musculus. Put plainly: Drug metabolism in po dosed C57 mouse assessed as conversion to ortho-aminobenzoic acid in plasma. Type of data set: ADME, organism-based. The note with it: in vivo.

As for `O=C(O)[C@@H]1CCCN1C(=O)c1ccc(COc2ccc(-c3ccccc3)cc2)o1`, the EC50 in data set [1] stood at 15100 nM. The fold change (FC) in data set [2] amounted to 5.8.
As to `Cn1[nH]c2c(COc3ccc(-c4cc(F)c(F)cc4F)cc3)cccc2c1=O`, in data set [1], the concentration for a half-maximal effect (EC50) was 1780 nM. In data set [3], this compound yielded a Cmax of 254 ng/mL. In addition, the Activity in data set [4] was 0.49 µM. Further, in data set [2], the fold change (FC) stood at 6.8. This compound yielded an area under the curve (AUC) in data set [5] of 746 ng·h/mL.
Take `O=c1c2cccc(COc3ccc(-c4cc(F)c(F)cc4Cl)cc3)c2[nH]n1C[C@@H](O)CO`: in data set [1], the 50% effective concentration (EC50) turned out to be 260 nM. In addition, the Activity in data set [4] turned out to be 0.25 µM. Further, the fold change (FC) in data set [2] is 3.6.
The corresponding values for `Cc1cc(F)c(F)cc1-c1ccc(OCc2cccc3c(=O)n(C)[nH]c23)cc1` are 240 nM, 0.13 µM and 3.
Consider `COc1cc(F)c(F)cc1-c1ccc(OCc2cccc3c(=O)n(C[C@@H](O)CO)[nH]c23)cc1`, for which the concentration for a half-maximal effect (EC50) in data set [1] was determined as 270 nM. In data set [4], the Activity came to 0.06 µM. In addition, the fold change (FC) in data set [2] is 3.1.
As for `O=c1c2cccc(COc3ccc(-c4cc(F)c(F)cc4F)cc3)c2[nH]n1-c1cccnc1`, the EC50 in data set [1] came to 4010 nM. Besides, the Activity in data set [4] amounted to 2.75 µM. The fold change (FC) in data set [2] was 5.8.
On to `Cc1cc(F)c(F)cc1-c1ccc(OCc2cccc3c(=O)n(C[C@@H](O)CO)[nH]c23)cc1`, for which the EC50 in data set [1] came to 230 nM. For the same compound, the Activity in data set [4] was 0.1 µM. Besides, the fold change (FC) in data set [2] was found to be 3.
Regarding `COc1cc(F)c(F)cc1-c1ccc(OCc2cccc(C(=O)N(C)CCO)c2)cc1`, the EC50 in data set [1] was found to be 4100 nM. In addition, the fold change (FC) in data set [2] was found to be 7.3.
As to `O=c1c2cccc(COc3ccc(-c4cc(F)c(F)cc4Cl)cc3)c2[nH]n1-c1cccnc1`, the EC50 in data set [1] is 1860 nM. Besides, the Activity in data set [4] was found to be 1.14 µM. Moreover, the fold change (FC) in data set [2] stood at 6.1.
As to `COc1cc(F)c(F)cc1-c1ccc(OCc2cccc3c(=O)n(-c4ccc(F)cc4)[nH]c23)cc1`, the EC50 in data set [1] came to 1370 nM. Moreover, the Activity in data set [4] was determined as 2.01 µM. In data set [2], the fold change (FC) was 2.8.
For the compound `O=c1c2cccc(COc3ccc(-c4cc(F)c(F)cc4F)cc3)c2[nH]n1CCO`, the EC50 in data set [1] came to 770 nM. This compound gave a maximum concentration (Cmax) in data set [3] of 1350 ng/mL. In addition, the Activity in data set [4] turned out to be 0.22 µM. Also, in data set [2], the fold change (FC) worked out at 5.5. The AUC in data set [5] stood at 3590 ng·h/mL.
Consider `O=c1c2cccc(COc3ccc(-c4cc(F)c(F)cc4F)cc3)c2[nH]n1C[C@@H](O)CO`, for which the EC50 in data set [1] was 680 nM. Further, in data set [4], the Activity came to 0.32 µM. Moreover, in data set [2], the fold change (FC) was determined as 3.3.
For `Cc1cc(F)c(F)cc1-c1ccc(OCc2cccc3c(=O)n(-c4ccc(F)cc4)[nH]c23)cc1`, in data set [1], the EC50 came out at 1470 nM. In data set [4], the Activity amounted to 1.86 µM. Also, the fold change (FC) in data set [2] worked out at 2.5.
On to `O=c1o[nH]c2c(COc3ccc(-c4cc(F)c(F)cc4F)cc3)cccc12`, for which the EC50 in data set [1] is 1000 nM. The Drug metabolism entry with Mus musculus is “Active”. The Activity in data set [4] was found to be 0.41 µM. In data set [2], the fold change (FC) was 4.
For the compound `O=c1c2cccc(COc3ccc(-c4cc(F)c(F)cc4Cl)cc3)c2[nH]n1C[C@H](O)CO`, the EC50 in data set [1] turned out to be 300 nM. Further, in data set [4], the Activity came to 0.16 µM. Moreover, the fold change (FC) in data set [2] was 3.5.
For `O=c1c2cccc(COc3ccc(-c4cc(F)c(F)cc4F)cc3)c2[nH]n1C[C@H](O)CO`, the EC50 in data set [1] was 580 nM. Also, the Activity in data set [4] is 0.41 µM. The fold change (FC) in data set [2] is 3.
Regarding `Cc1cc(F)c(F)cc1-c1ccc(OCc2cccc3c(=O)n(CC(=O)O)[nH]c23)cc1`, in data set [1], the EC50 is 420 nM. In addition, the Activity in data set [4] amounted to 0.33 µM. Moreover, in data set [2], the fold change (FC) was 3.7.
As for `COc1cc(F)c(F)cc1-c1ccc(OCc2cccc(C(=O)N(C)CC(O)CO)c2)cc1` (stereo unspecified), in data set [1], the half-maximal effective concentration (EC50) was found to be 10300 nM. In addition, the fold change (FC) in data set [2] came out at 6.6.
For `COc1cc(F)c(F)cc1-c1ccc(OCc2cccc(C(=O)N(C)CC(=O)O)c2)cc1`, in that order: 100 nM and 6.8.
Regarding `COc1cc(F)c(F)cc1-c1ccc(OCc2cccc3c(=O)n(CC(=O)O)[nH]c23)cc1`, the EC50 in data set [1] was determined as 200 nM. Moreover, the Activity in data set [4] came to 0.06 µM. Besides, in data set [2], the fold change (FC) worked out at 3.2.
For `O=C(O)Cn1[nH]c2c(COc3ccc(-c4cc(F)c(F)cc4F)cc3)cccc2c1=O`, in that order: 1200 nM, 0.69 µM and 3.6.
`Cc1cc(F)c(F)cc1-c1ccc(OCc2cccc3c(=O)n(C[C@H](O)CO)[nH]c23)cc1`: in data set [1], the 50% effective concentration (EC50) was found to be 340 nM. Moreover, the Activity in data set [4] turned out to be 0.11 µM. The fold change (FC) in data set [2] worked out at 3.3.
In the case of `COCCn1[nH]c2c(COc3ccc(-c4cc(F)c(F)cc4OC)cc3)cccc2c1=O`, the concentration for a half-maximal effect (EC50) in data set [1] worked out at 370 nM. In addition, the Activity in data set [4] turned out to be 0.11 µM. In data set [2], the fold change (FC) came out at 4.4.
As to `COc1cc(F)c(F)cc1-c1ccc(OCc2cccc(C(=O)N3CCC[C@H]3C(=O)O)c2)cc1`, the EC50 in data set [1] stood at 140 nM. Also, in data set [2], the fold change (FC) turned out to be 5.4.
With `COCCn1[nH]c2c(COc3ccc(-c4cc(F)c(F)cc4F)cc3)cccc2c1=O`, the 50% effective concentration (EC50) in data set [1] turned out to be 790 nM. Also, in data set [4], the Activity is 0.52 µM. For the same compound, in data set [2], the fold change (FC) was determined as 3.
The corresponding values for `COc1cc(F)c(F)cc1-c1ccc(OCc2cccc3c(=O)n(C[C@H](O)CO)[nH]c23)cc1` are 250 nM, 0.07 µM and 3.3.
As for `COc1cc(F)c(F)cc1-c1ccc(OCc2cccc3c(=O)n(C)[nH]c23)cc1`, the half-maximal effective concentration (EC50) in data set [1] was found to be 320 nM. In data set [4], the Activity turned out to be 0.07 µM. Besides, in data set [2], the fold change (FC) amounted to 5.4.
